Series [1] can be described thus: Metabolic stability in human serum assessed as full length product remaining after 10 mins by HPLC. It counts as ADME, cell-free. To be noted: read-out: Stability. An outline of the steps: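 About 0.5 A260 units compound in 1% human serum in PBS, 37 °C; aliquot taken at 10 min, analysed by anion-exchange HPLC for percent intact full-length product.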
Series [2] addresses Toll-like receptor 3 (Homo sapiens) (UniProt O15455). Kind of series: Activation of human TLR3 expressed in HEK293 assessed as induction of NF-kappaB activity reporter gene assay. In kind it is cell-based.
For series [3], the system named is PBMC. Kind of series: Immunomodulatory activity in human PBMC assessed as induction of IL12 at 100 ug/ml after 24 hrs. It counts as functional, cell-based. An outline of the steps: (§1)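 Human PBMCs plated at 5 × 10^6 cells/mL; compounds dissolved in PBS added at various concentrations, 37 °C for 24 h. Supernatant cytokines/chemokines quantified with human Luminex multiplex kit.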

The target of series [4] is T1, Toll-like receptor 9 (Mus musculus) (UniProt Q9EQU3).
T1 sequence (whole entry): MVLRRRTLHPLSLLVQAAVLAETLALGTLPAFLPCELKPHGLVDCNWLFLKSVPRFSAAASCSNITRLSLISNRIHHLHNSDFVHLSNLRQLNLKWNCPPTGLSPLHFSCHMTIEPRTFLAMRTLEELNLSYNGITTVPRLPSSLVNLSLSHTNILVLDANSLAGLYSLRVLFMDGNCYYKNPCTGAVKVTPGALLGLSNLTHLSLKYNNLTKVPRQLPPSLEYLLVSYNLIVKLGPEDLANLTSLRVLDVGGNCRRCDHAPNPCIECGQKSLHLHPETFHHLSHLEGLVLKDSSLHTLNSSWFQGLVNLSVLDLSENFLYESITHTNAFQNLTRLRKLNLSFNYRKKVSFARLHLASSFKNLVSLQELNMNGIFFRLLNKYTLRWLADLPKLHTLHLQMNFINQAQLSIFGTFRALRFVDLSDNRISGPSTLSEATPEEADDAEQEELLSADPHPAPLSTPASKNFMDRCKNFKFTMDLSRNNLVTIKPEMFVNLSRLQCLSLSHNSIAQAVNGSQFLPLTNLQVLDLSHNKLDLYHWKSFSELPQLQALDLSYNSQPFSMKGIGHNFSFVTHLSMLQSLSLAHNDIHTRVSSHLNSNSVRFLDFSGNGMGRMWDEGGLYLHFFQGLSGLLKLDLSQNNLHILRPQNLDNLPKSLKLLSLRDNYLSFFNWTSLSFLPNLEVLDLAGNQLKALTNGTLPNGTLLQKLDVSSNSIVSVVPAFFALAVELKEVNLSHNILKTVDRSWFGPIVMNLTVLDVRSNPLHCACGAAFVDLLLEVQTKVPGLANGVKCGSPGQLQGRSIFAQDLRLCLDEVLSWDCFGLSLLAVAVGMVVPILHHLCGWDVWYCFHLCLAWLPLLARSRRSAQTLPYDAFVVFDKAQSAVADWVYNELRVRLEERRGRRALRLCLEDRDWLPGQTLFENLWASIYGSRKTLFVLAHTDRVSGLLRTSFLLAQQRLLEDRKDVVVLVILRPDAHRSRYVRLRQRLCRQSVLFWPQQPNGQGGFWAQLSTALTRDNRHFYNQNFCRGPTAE
Kind of series: Activation of mouse TLR9 expressed in HEK293 assessed as induction of NF-kappaB activity reporter gene assay. In kind it is cell-based.

Series [5] deals with PBMC. Kind of series: Immunomodulatory activity in human PBMC assessed as induction of TNFalpha at 100 ug/ml after 24 hrs. It counts as functional, cell-based. An outline of the steps: as §1
The test system of series [6] is Splenocyte. Kind of series: Immunomodulatory activity in C57BL/6 mouse splenocytes bearing TLR7 receptor assessed as IL12 release at 100 ug/ml after 24 hrs by ELISA. In kind it is functional, cell-based. An outline of the steps: (§2)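 C57BL/6 splenocytes in RPMI 1640 with 10% FBS, penicillin/streptomycin, 2 mM L-glutamine, plated at 5 × 10^6 cells/mL; compounds in PBS added, 37 °C for 24 h. Supernatant IL-12 and IL-6 by ELISA; representative of three independent experiments.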

In series [7] the test system is Splenocyte. Kind of series: Immunomodulatory activity in C57BL/6 mouse splenocytes bearing TLR7 receptor assessed as IL6 release at 100 ug/ml after 24 hrs by ELISA. In kind it is functional, cell-based. The essentials: as §2
The test system of series [8] is PBMC. Kind of series: Immunomodulatory activity in human PBMC assessed as induction of IFN-alpha at 100 ug/ml after 24 hrs.
Series [9] has as its target T2, Toll-like receptor 8 (Homo sapiens) (UniProt Q9NR97).
T2 sequence (whole entry): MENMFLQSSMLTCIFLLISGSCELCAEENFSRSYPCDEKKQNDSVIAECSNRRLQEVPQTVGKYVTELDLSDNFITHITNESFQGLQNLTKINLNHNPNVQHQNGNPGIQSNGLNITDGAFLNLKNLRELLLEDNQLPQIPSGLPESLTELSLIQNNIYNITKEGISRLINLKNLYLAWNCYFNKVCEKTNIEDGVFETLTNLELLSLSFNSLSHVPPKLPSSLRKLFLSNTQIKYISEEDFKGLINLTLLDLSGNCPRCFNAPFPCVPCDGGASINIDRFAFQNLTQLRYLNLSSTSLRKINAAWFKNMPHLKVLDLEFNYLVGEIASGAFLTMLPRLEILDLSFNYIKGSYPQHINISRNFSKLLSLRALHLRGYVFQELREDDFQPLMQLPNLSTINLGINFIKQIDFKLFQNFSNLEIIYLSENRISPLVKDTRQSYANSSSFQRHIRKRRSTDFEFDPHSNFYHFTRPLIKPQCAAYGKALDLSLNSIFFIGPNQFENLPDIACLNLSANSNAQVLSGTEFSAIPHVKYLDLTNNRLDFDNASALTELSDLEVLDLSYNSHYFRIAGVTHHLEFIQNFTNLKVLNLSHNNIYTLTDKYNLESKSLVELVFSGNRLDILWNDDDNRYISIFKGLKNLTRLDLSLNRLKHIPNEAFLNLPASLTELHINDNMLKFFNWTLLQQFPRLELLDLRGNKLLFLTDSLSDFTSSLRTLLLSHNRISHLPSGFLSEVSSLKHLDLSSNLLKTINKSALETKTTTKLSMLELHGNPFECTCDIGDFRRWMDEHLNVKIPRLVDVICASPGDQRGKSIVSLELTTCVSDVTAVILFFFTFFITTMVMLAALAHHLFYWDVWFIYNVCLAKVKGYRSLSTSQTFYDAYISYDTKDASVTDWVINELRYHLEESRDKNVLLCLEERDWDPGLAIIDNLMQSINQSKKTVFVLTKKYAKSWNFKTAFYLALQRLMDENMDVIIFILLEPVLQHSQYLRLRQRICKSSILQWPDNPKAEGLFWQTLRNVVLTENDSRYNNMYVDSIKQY
Kind of series: Activation of human TLR8 expressed in HEK293XL assessed as fold induction of NF-kappaB activity at 50 ug/ml after 18 hrs by reporter gene assay relative to control. An outline of the steps: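 HEK293 cells stably expressing human TLR7 or TLR8, transiently transfected with SEAP reporter plasmid; medium replaced, SIMRA compounds added, 18 h incubation. Supernatant SEAP measured by QuantiBlue; expressed as fold increase in NF-κB activity over PBS control. Tabulated data at 50 μg/mL, representative of three independent experiments.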

The results in this text go back to ChEMBL document CHEMBL1154352, “Toll-like receptor 7 selective synthetic oligoribonucleotide agonists: synthesis and structure-activity relationship studies” (J Med Chem, 2009).

The structures appear in SMILES notation. The source made the active and inactive calls. The calls are words filed in the database; no cut-off is given here.

Chain of Toll-like receptor 3 (Homo sapiens) (O15455 whole entry): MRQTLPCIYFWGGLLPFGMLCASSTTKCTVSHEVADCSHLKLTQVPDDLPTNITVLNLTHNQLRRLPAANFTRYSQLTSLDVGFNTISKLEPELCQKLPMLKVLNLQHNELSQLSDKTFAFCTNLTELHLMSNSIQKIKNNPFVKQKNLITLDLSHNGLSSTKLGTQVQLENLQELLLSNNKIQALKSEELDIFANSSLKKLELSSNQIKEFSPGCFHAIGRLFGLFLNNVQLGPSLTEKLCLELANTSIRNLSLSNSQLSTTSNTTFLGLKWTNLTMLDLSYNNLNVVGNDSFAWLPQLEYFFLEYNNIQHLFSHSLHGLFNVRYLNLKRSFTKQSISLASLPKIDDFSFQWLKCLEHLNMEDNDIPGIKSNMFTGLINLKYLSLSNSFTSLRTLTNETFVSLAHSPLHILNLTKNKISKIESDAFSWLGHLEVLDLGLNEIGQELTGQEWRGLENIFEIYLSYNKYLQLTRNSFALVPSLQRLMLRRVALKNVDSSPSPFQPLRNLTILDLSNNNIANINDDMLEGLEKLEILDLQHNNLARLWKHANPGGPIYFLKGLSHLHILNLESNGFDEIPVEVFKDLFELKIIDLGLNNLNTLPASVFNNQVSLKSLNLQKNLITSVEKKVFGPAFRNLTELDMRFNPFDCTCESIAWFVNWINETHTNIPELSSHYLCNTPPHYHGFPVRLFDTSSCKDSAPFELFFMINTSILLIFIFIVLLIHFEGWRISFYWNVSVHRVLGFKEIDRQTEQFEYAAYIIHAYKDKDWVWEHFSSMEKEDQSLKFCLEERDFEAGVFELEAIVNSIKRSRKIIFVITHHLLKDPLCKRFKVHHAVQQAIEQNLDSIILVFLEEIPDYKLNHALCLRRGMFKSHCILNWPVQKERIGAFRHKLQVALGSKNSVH

As to `Nc1ccn([C@@H]2O[C@H](COP(=O)(S)O[C@H]3[C@@H](O)[C@H](n4cnc5c(N)ncnc54)O[C@@H]3COP(=O)(S)O[C@H]3[C@@H](O)[C@H](n4ccc5c(=O)[nH]c(N)nc54)O[C@@H]3COP(=O)(S)O[C@H]3[C@@H](O)[C@H](n4ccc(=O)[nH]c4=O)O[C@@H]3COP(=O)(S)O[C@H]3[C@@H](O)[C@H](n4ccc5c(=O)[nH]c(N)nc54)O[C@@H]3COP(=O)(S)O[C@H]3[C@@H](O)[C@H](n4cnc5c(N)ncnc54)O[C@@H]3COP(=O)(S)O[C@H]3[C@@H](O)[C@H](n4cnc5c(N)ncnc54)O[C@@H]3CO)[C@@H](OP(=O)(S)OC[C@H]3O[C@@H](n4ccc5c(=O)[nH]c(N)nc54)[C@H](O)[C@@H]3OP(=O)(S)OC[C@H]3O[C@@H](n4cnc5c(N)ncnc54)[C@H](O)[C@@H]3OP(=O)(S)OC[C@H]3O[C@@H](n4ccc(=O)[nH]c4=O)[C@H](O)[C@@H]3OP(=O)(S)OC[C@H]3O[C@@H](n4ccc(=O)[nH]c4=O)[C@H](O)[C@@H]3OP(=O)(S)OCC(O)COP(=O)(S)O[C@H]3[C@@H](O)[C@H](n4ccc(=O)[nH]c4=O)O[C@@H]3COP(=O)(S)O[C@H]3[C@@H](O)[C@H](n4ccc(=O)[nH]c4=O)O[C@@H]3COP(=O)(S)O[C@H]3[C@@H](O)[C@H](n4cnc5c(N)ncnc54)O[C@@H]3COP(=O)(S)O[C@H]3[C@@H](O)[C@H](n4ccc5c(=O)[nH]c(N)nc54)O[C@@H]3COP(=O)(S)O[C@H]3[C@@H](O)[C@H](n4ccc(N)nc4=O)O[C@@H]3COP(=O)(S)O[C@H]3[C@@H](O)[C@H](n4cnc5c(N)ncnc54)O[C@@H]3COP(=O)(S)O[C@H]3[C@@H](O)[C@H](n4ccc5c(=O)[nH]c(N)nc54)O[C@@H]3COP(=O)(S)O[C@H]3[C@@H](O)[C@H](n4ccc(=O)[nH]c4=O)O[C@@H]3COP(=O)(S)O[C@H]3[C@@H](O)[C@H](n4ccc5c(=O)[nH]c(N)nc54)O[C@@H]3COP(=O)(S)O[C@H]3[C@@H](O)[C@H](n4cnc5c(N)ncnc54)O[C@@H]3COP(=O)(S)O[C@H]3[C@@H](O)[C@H](n4cnc5c(N)ncnc54)O[C@@H]3CO)[C@H]2O)c(=O)n1` (stereo partly drawn), the remaining at 10 min in [1] came to 90%. For the same compound, the result in series [2] and in [4] was inactive. For the same compound, the Activity in [3] is 400 pg/mL; in [5] it was 15.7 pg/mL. The result in [6] and in series [7] was Active. Besides, the IFN-alpha in series [8] was 254 pg/mL. In addition, in series [9], the fold change (FC) stood at 0.8.

With `Nc1ccn([C@@H]2O[C@H](COP(=O)(S)O[C@H]3[C@@H](O)[C@H](n4cnc5c(N)ncnc54)O[C@@H]3COP(=O)(S)O[C@H]3[C@@H](O)[C@H](n4cnc5c(N)ncnc54)O[C@@H]3CO)[C@@H](OP(=O)(S)OC[C@H]3O[C@@H](n4ccc(=O)[nH]c4=O)[C@H](O)[C@@H]3OP(=O)(S)OC[C@H]3O[C@@H](n4ccc(=O)[nH]c4=O)[C@H](O)[C@@H]3OP(=O)(S)OC[C@H]3O[C@@H](n4ccc5c(=O)[nH]c(N)nc54)[C@H](O)[C@@H]3OP(=O)(S)OC[C@H]3O[C@@H](n4cnc5c(N)ncnc54)[C@H](O)[C@@H]3OP(=O)(S)OC[C@H]3O[C@@H](n4ccc5c(=O)[nH]c(N)nc54)[C@H](O)[C@@H]3OP(=O)(S)OC[C@H]3O[C@@H](n4ccc(N)nc4=O)[C@H](O)[C@@H]3OP(=O)(S)OC[C@H]3O[C@@H](n4ccc(=O)[nH]c4=O)[C@H](O)[C@@H]3OP(=O)(S)OC[C@H]3O[C@@H](n4ccc(=O)[nH]c4=O)[C@H](O)[C@@H]3OP(=O)(S)OCC(O)COP(=O)(S)O[C@H]3[C@@H](O)[C@H](n4ccc(=O)[nH]c4=O)O[C@@H]3COP(=O)(S)O[C@H]3[C@@H](O)[C@H](n4ccc(=O)[nH]c4=O)O[C@@H]3COP(=O)(S)O[C@H]3[C@@H](O)[C@H](n4ccc(N)nc4=O)O[C@@H]3COP(=O)(S)O[C@H]3[C@@H](O)[C@H](n4ccc5c(=O)[nH]c(N)nc54)O[C@@H]3COP(=O)(S)O[C@H]3[C@@H](O)[C@H](n4cnc5c(N)ncnc54)O[C@@H]3COP(=O)(S)O[C@H]3[C@@H](O)[C@H](n4ccc5c(=O)[nH]c(N)nc54)O[C@@H]3COP(=O)(S)O[C@H]3[C@@H](O)[C@H](n4ccc(=O)[nH]c4=O)O[C@@H]3COP(=O)(S)O[C@H]3[C@@H](O)[C@H](n4ccc(=O)[nH]c4=O)O[C@@H]3COP(=O)(S)O[C@H]3[C@@H](O)[C@H](n4ccc(N)nc4=O)O[C@@H]3COP(=O)(S)O[C@H]3[C@@H](O)[C@H](n4cnc5c(N)ncnc54)O[C@@H]3COP(=O)(S)O[C@H]3[C@@H](O)[C@H](n4cnc5c(N)ncnc54)O[C@@H]3CO)[C@H]2O)c(=O)n1` (stereo partly drawn), in [1], the remaining at 10 min came out at 82%. The result in [2] and in series [4] was inactive. In addition, the Activity in [3] is 527 pg/mL; in series [5] it was 74.4 pg/mL. Further, the result in [6] and in [7] was Active. For the same compound, the IFN-alpha in series [8] is 106 pg/mL. In addition, the fold change (FC) in series [9] was 1.
